Bounds are passed on as bounds.

Here are results for 3 compounds from ChEMBL document CHEMBL1151946, “Doxazosin-related alpha1-adrenoceptor antagonists with prostate antitumor activity” (J Med Chem, 2009).

Test [1] concerns the target T1, Alpha-1B adrenergic receptor (Rattus norvegicus) (UniProt P15823).
T1 sequence (whole entry): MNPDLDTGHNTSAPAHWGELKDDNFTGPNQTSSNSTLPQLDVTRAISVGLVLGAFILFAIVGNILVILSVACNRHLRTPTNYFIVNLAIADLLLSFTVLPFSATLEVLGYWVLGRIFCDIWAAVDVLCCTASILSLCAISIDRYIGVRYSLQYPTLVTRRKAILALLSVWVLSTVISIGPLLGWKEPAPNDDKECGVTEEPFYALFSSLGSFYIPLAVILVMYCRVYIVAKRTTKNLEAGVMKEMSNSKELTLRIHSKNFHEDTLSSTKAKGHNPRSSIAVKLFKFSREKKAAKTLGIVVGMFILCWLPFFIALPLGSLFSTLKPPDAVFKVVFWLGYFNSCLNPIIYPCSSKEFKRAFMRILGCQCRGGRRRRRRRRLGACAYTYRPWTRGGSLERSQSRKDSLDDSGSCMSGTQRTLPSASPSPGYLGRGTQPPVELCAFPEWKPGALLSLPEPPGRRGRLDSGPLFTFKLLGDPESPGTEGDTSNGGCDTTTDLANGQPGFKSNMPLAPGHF
As to the kind of experiment: Antagonist activity at rat Alpha-1B adrenoceptor assessed as inhibition if phenylephrine-induced contraction of spleen. The format is functional, tissue-based. The procedure, abridged:
(§1)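 Isolated rat tissue contraction assay. The α1A response used vas deferens with (-)-noradrenaline as agonist, α1D used thoracic aorta with (-)-noradrenaline, and α1B used spleen with (-)-phenylephrine. pA2 values are means ± SEM over three antagonist concentrations, each tested at least four times. Where the Schild slope differed from unity, pKB was calculated by van Rossum at the lowest antagonist concentration giving log(CR−1) ≥0.5.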

The test system of the next test is NHDF. As to the kind of experiment: Cytotoxicity against human NHDF cells after 72 hrs by CellTitter-Glo luminescent cell viability assay. It counts as functional, cell-based.
Test [2] deals with T2, Alpha-1A adrenergic receptor (Rattus norvegicus) (UniProt P43140).
T2 sequence (whole entry): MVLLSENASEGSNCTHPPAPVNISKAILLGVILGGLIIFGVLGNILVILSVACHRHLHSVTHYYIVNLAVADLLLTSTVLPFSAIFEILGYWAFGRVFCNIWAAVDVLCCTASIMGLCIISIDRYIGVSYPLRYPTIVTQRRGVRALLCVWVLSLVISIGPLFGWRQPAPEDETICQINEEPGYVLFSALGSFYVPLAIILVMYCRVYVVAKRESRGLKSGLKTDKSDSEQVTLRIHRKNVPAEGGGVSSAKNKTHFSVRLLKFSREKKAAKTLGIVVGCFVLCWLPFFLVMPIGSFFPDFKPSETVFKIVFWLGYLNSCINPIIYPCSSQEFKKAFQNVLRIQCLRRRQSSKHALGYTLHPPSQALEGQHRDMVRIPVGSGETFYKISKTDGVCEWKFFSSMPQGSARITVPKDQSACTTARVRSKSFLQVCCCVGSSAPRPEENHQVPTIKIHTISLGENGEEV
As to the kind of experiment: Antagonist activity at rat alpha1A adrenoceptor assessed as inhibition if norepinephrine-induced contraction of vas deference. It counts as functional. In outline: as §1

A further test has as its system DU-145. As to the kind of experiment: Cytotoxicity against human DU145 cells after 72 hrs by CellTitter-Glo luminescent cell viability assay. The format is functional, cell-based. The note with it: DU-145, 72 h.
In test [3] the target is T3, Alpha-1B adrenergic receptor (Homo sapiens, UniProt P35368).
T3 sequence (P35368 whole entry): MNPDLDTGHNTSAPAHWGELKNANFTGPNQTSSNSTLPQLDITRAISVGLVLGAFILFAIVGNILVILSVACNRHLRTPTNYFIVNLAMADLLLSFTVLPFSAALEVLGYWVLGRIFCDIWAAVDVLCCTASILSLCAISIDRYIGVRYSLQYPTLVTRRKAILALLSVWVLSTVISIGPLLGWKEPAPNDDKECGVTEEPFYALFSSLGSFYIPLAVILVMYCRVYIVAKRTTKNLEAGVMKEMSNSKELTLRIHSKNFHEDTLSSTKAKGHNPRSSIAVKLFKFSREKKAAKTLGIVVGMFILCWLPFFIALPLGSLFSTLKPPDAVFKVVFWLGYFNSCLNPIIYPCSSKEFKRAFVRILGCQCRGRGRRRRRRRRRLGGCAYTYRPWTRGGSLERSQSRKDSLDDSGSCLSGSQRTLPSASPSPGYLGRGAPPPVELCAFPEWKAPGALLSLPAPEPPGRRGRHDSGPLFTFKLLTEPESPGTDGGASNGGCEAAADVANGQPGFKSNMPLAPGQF
The test is described as follows: Displacement of [3H]prazosin from human Alpha-1B adrenoceptor expressed in CHO cells. The format is cell-based. In outline: (§2)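 Radioligand competition binding used [3H]prazosin on membranes of CHO cells expressing human α1a, α1b or α1d adrenoceptor. IC50 values were converted to pKi by the Cheng-Prusoff equation. Data come from two to three experiments run in triplicate, agreeing within ±20%.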
For orientation: In a radioligand displacement assay an active substance lowers the binding of a labelled ligand.

Another test deals with LNCaP. As to the kind of experiment: Cytotoxicity against human LNCAP cells after 72 hrs by CellTitter-Glo luminescent cell viability assay. It counts as functional, cell-based.
In test [4] the target is T4, Alpha-1D adrenergic receptor (Homo sapiens, UniProt P25100).
T4 sequence (P25100 whole entry): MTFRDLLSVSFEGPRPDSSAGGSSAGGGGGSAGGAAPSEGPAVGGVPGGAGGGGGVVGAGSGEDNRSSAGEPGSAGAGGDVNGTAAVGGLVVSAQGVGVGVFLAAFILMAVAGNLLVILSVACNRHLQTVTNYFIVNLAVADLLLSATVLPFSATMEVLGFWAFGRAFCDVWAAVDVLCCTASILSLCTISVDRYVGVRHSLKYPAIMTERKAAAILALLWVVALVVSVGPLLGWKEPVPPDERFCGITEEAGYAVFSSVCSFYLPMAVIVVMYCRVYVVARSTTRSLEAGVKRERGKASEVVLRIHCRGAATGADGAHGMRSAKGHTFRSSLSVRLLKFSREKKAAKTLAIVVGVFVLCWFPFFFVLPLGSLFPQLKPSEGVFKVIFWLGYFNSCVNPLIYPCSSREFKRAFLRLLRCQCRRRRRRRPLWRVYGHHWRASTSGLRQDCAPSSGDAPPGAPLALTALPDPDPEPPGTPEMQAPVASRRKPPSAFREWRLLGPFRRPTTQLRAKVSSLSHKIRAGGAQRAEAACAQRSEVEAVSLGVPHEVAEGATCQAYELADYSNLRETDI
The test is described as follows: Displacement of [3H]prazosin from human Alpha-1D adrenoceptor expressed in CHO cells. The format is cell-based. The procedure, abridged:
as §2

For another test, the system named is PC-3. The test is described as follows: Cytotoxicity against human PC3 cells after 72 hrs by CellTitter-Glo luminescent cell viability assay. It counts as functional, cell-based. The note with it: PC-3, 72 h.

Take `COc1cc2nc(N(C)CCCCCCN(C)C(=O)C3COc4ccccc4O3)nc(N)c2cc1OC` (stereo not drawn): the negative logarithm of the Kb (pKb) (usually −log10 of the Kb, conventionally taken in molar units) in test [1] is 8.35; in test [2] it was 8.51. Further, the IC50 (in general, the concentration that inhibits the measured activity by half) with NHDF worked out at 9.8 µM; in the test on DU-145 it was 9.25 µM; in the test with LNCaP, 4.61 µM; in the test with PC-3, 8.4 µM. The Ki – broadly, the equilibrium dissociation constant of an inhibitor or competing ligand from its target – is 0.000933 µM in test [3] and 0.00158 µM in test [4].
`COc1cc2nc(N3CCN(C(=O)C4COc5ccccc5O4)[C@H]4CCCC[C@@H]43)nc(N)c2cc1OC` (relative stereo): the pKb worked out at 7.14 in test [1] and 5.88 in test [2]. Also, the IC50 is > 10 µM in the test on NHDF, > 10 µM in the test on DU-145, 9.75 µM in the test on LNCaP and > 10 µM with PC-3. Further, the Ki was 0.0224 µM in test [3] and 0.0263 µM in test [4].
With `COc1cc2nc(N3CCN(C(=O)C4COc5ccccc5O4)[C@H]4CCCC[C@H]43)nc(N)c2cc1OC` (relative stereo) [CYCLODOXAZOSIN], the figures for the pKb in test [1] and in test [2] were 8.3 and 7.21, respectively. Also, the half-maximal effective concentration (EC50) (in general, the concentration needed to bring the measured effect to its halfway point) in the test on NHDF is > 10 µM; in the test on DU-145, 2.6 µM; in the test with LNCaP, 1.42 µM; in the test on PC-3, 1.86 µM. For the same compound, the IC50 turned out to be 1.46 µM with NHDF, 0.96 µM in the test on DU-145, 0.57 µM in the test on LNCaP and 0.85 µM with PC-3. For the same compound, the inhibitory constant (Ki) is 0.000417 µM in test [3] and 0.00017 µM in test [4].
